Experimental findings from ChEMBL document CHEMBL3621122, “Synthesis of new indole-based bisphosphonates and evaluation of their chelating ability in PE/CA-PJ15 cells” (Eur J Med Chem, 2015) are described below.

Data set [1] concerns Liver microsome. The data set is described as follows: Drug level in human liver microsomes treated with tetraethyl (3-(5-fluoroindol-3-yl)propane-1,1-diyl)bis(phosphonate) at 5 uM preincubated for 5 mins followed by NADPH addition measured after 30 mins by LC/MS analysis. It counts as ADME. Conditions: 0.5 h. A digest of the protocol: (§1)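 Human liver microsomes (0.5 mg protein/ml) with substrate at 5 µM final in 100 mM potassium phosphate pH 7.4. Preincubated 5 min at 37 °C with shaking, then started with 1 mM NADPH. Stopped at 0 and 30 min with cold acetonitrile containing labetalol internal standard. Spun 12,000 g, 5 min, 4 °C; supernatant analysed by HPLC-MS/MS.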

The subject of data set [2] is Liver microsome. The experiment in a line: Retention time of the compound in human liver microsomes at 5 uM preincubated for 5 mins followed by NADPH addition measured after 30 mins by LC/MS analysis. It counts as ADME. Conditions: 0.5 h. An outline of the steps:
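Microsomal incubation: 0.5 mg protein/ml, 5 µM substrate final, pH 7.4 phosphate, 5 min preincubation at 37 °C, 1 mM NADPH, quenched at 0 and 30 min with cold acetonitrile. Supernatant run by HPLC-MS/MS on a C18 column (100 × 2.1 mm, 40 °C). Mobile phases were water/0.1% formic acid and acetonitrile/0.1% formic acid at 0.3 mL/min, gradient from 0% B.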
(In general: Liver microsomes are vesicles of endoplasmic reticulum, rich in cytochrome P450 enzymes.)

The species entered for data set [3] is Homo sapiens. The data set is described as follows: Metal chelating activity in human PE/CA-PJ15 cells assessed as decrease in extracellular Ca2+ concentration by FURA-2 AM probe-based spectrophotofluorometric analysis. It counts as functional, cell-based. A digest of the protocol:
(§2)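 Cell suspension was diluted into HBSS with 1 mM CaCl2 and lysed with 1% Triton X-100. Ca2+/Fura-2 fluorescence after lysis was set as 100%, and bisphosphonate (10–30 µM) was then added. The fluorescence drop was followed over time and read at 30 µM. Mean of 10 experiments ± SEM.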

The species named for data set [4] is Homo sapiens. The experiment in a line: Metal chelating activity in human PE/CA-PJ15 cells assessed as change in cytosolic Ca2+ concentration at 10 to 30 uM after 50 secs using Ca2+ containing medium by FURA-2 AM probe-based spectrophotofluorometric analysis. The class given is functional, cell-based. A digest of the protocol: (§3)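 Cultured PE/CA-PJ15 cells loaded with FURA-2 AM for 60 min at 37 °C in the dark. Cells resuspended in HBSS pH 7.4, either Ca2+-free (0.1 mM EGTA) or with 1 mM Ca2+. Bisphosphonate added to 10 µM, then a second addition 150 s later to 30 µM. Ratio fluorescence read at ex 340/380 nm, em 510 nm, converted to [Ca2+]c. Δ[Ca2+]c (nM) taken 50 s after addition; mean of 10 experiments ± SEM.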

Data set [5] is filed under the species Homo sapiens. The experiment in a line: Metal chelating activity in human PE/CA-PJ15 cells assessed as decrease in cytosolic Ca2+ concentration at 10 to 30 uM after 50 secs using Ca2+ free medium by FURA-2 AM probe-based spectrophotofluorometric analysis.
Data set [6] relates to Liver microsome. The experiment in a line: Drug metabolism in human liver microsomes assessed as radical of 3-allyl-1H-indole/3-methyl-1H-indole formation by measuring remaining compound level at 5 uM preincubated for 5 mins followed by NADPH addition measured after 30 mins by LC/MS analysis. Conditions: 0.5 h. It counts as ADME. An outline of the steps:
(§4)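 Substrate at 5 µM final with human liver microsomes (0.5 mg protein/ml) in 100 mM potassium phosphate pH 7.4, preincubated 5 min at 37 °C with shaking; started with 1 mM NADPH. Stopped at 0 and 30 min with cold acetonitrile containing labetalol internal standard. Protein spun down; supernatant analysed by HPLC-MS/MS for parent remaining.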

Data set [7] is filed under the species Homo sapiens. The data set is described as follows: Metal chelating activity in human PE/CA-PJ15 cells assessed as change in cytosolic Ca2+ concentration at 10 to 30 uM after 50 secs using Ca2+ free medium by FURA-2 AM probe-based spectrophotofluorometric analysis. It counts as functional, cell-based. A digest of the protocol: as §3
The species entered for data set [8] is Homo sapiens. The data set is described as follows: Metal chelating activity in human PE/CA-PJ15 cells assessed as decrease in extracellular Ca2+ concentration at 30 uM by FURA-2 AM probe-based spectrophotofluorometric analysis. Further details: scale not given: the % may be the effect or the level left. It counts as functional, cell-based. A digest of the protocol:
as §2

The species named for data set [9] is Homo sapiens. The data set is described as follows: Metal chelating activity in human PE/CA-PJ15 cells assessed as change in cytosolic Ca2+ concentration at 60 uM after 50 secs using Ca2+ free medium by FURA-2 AM probe-based spectrophotofluorometric analysis. The class given is functional, cell-based.
Data set [10] is filed under the species Homo sapiens. The data set is described as follows: Increase in cytosolic Ca2+ concentration in human PE/CA-PJ15 cells after 50 secs using Ca2+ containing medium by FURA-2 AM probe-based spectrophotofluorometric analysis. It counts as functional, cell-based. A digest of the protocol: as §3
The species entered for data set [11] is Homo sapiens. The experiment in a line: Metal chelating activity in human PE/CA-PJ15 cells assessed as change in cytosolic Ca2+ concentration at 60 uM after 50 secs using Ca2+ containing medium by FURA-2 AM probe-based spectrophotofluorometric analysis. It counts as functional, cell-based.
The nature of data set [12]: Lipophilicity, log P of the compound. The class given is physicochemical. Conditions: octanol/water.
Data set [13] relates to Liver microsome. The data set is described as follows: Drug level in human liver microsomes treated with tetraethyl (3-(indol-3-yl)propane-1,1-diyl)bis(phosphonate) at 5 uM preincubated for 5 mins followed by NADPH addition measured after 30 mins by LC/MS analysis. The class given is ADME. Conditions: 0.5 h. An outline of the steps:
as §1

The test system of data set [14] is Liver microsome. The experiment in a line: Drug metabolism in human liver microsomes assessed as radical of 3-allyl-5-fluoro-1H-indole formation by measuring remaining compound level at 5 uM preincubated for 5 mins followed by NADPH addition measured after 30 mins by LC/MS analysis. The class given is ADME. The following applies: 0.5 h. An outline of the steps:
as §4

A short description of data set [15]: Drug level in presence of tetraethyl (3-(indol-3-yl)propane-1,1-diyl)bis(phosphonate). The class given is physicochemical. A digest of the protocol:
as §4

Molecules are shown by their SMILES. The source made the active and inactive calls. The rule behind the calls is not given here.

`[CH]=CCc1c[nH]c2ccc(F)cc12`: the Drug metabolism result in the data set with Liver microsome [1] is given as “metabolite_detected”. Moreover, in the data set with Liver microsome [2], the Retention_time is 5.628 min.
With `CCOP(=O)(OCC)C(CCc1c[nH]c2ccccc12)P(=O)(OCC)OCC`, the Activity entry was “Dose-dependent effect” in the data set filed under Homo sapiens [3] and -73% in the data set listed under Homo sapiens [8]. The outcome in the data set listed under Homo sapiens [4], in the data set filed under Homo sapiens [5] and in the data set filed under Homo sapiens [7] was Active. In addition, the Stability in the data set on Liver microsome [6] came to 20%. In the data set on Liver microsome [2], this molecule showed a Retention_time of 8.142 min.
For the molecule `CCOP(=O)(OCC)C(CCc1c[nH]c2cc(F)ccc12)P(=O)(OCC)OCC`, the result in the data set listed under Homo sapiens [4] and in the data set listed under Homo sapiens [7] was Active. Further, the Activity in the data set filed under Homo sapiens [8] was -18%.
Take `CCOP(=O)(OCC)C(CCc1c[nH]c2ccncc12)P(=O)(OCC)OCC`: the Activity in the data set filed under Homo sapiens [9] is 36 nM; in the data set filed under Homo sapiens [10], “Dose-dependent effect”; in the data set filed under Homo sapiens [11] it was 67 nM; in the data set filed under Homo sapiens [8], -6%. Moreover, the result in the data set filed under Homo sapiens [5] and in the data set listed under Homo sapiens [7] was inactive.
Take `O=P(O)(O)C(Cl)(Cl)P(=O)(O)O` [CLODRONATE DISODIUM]: the outcome in the data set filed under Homo sapiens [4] and in the data set filed under Homo sapiens [7] was Active. Further, in data set [12] (read-out: logP), the log partition coefficient (logP) is -2.4. The Activity in the data set listed under Homo sapiens [8] was -12%.
On to `CC(O)(P(=O)(O)O)P(=O)(O)O` [ETIDRONATE DISODIUM], for which the logP in data set [12] (read-out: logP) is -3.8.
Molecule `[CH2]c1c[nH]c2ccccc12` displayed a Retention_time in the data set on Liver microsome [2] of 5.183 min. For the same molecule, the Drug metabolism entry in the data set on Liver microsome [13] was “metabolite_detected”.
In the case of `NCCC(O)(P(=O)([O-])O)P(=O)([O-])O.[Na+].[Na+]`, in data set [12], the logP was -4.7.
`CCOP(=O)(OCC)C(CCc1c[nH]c2ccc(F)cc12)P(=O)(OCC)OCC`: the outcome in the data set filed under Homo sapiens [4], in the data set filed under Homo sapiens [5] and in the data set filed under Homo sapiens [7] was Active. Further, the Stability with Liver microsome [14] is 20%. In the data set with Liver microsome [2], the Retention_time worked out at 8.365 min. Besides, the Activity in the data set listed under Homo sapiens [8] is -34%.
Take `CCOP(=O)(OCC)C(CCc1c[nH]c2ccc(C(F)(F)F)cc12)P(=O)(OCC)OCC`: the outcome in the data set filed under Homo sapiens [4] and in the data set filed under Homo sapiens [7] was Active. For the same molecule, the Activity in the data set filed under Homo sapiens [8] is -16.5%.
For `CCOP(=O)(OCC)C(CCc1c[nH]c2cc(C(F)(F)F)ccc12)P(=O)(OCC)OCC`, the outcome in the data set listed under Homo sapiens [4] and in the data set listed under Homo sapiens [7] was Active. For the same molecule, the Activity in the data set filed under Homo sapiens [8] is -5%.
Regarding `O=P(O)(O)C(CCc1c[nH]c2ccccc12)P(=O)(O)O`, in data set [15], the Drug metabolism result is listed as “metabolite_detected”.
Still for that read-out and setting: the entry for `O=P(O)(O)C(CCc1c(C2Nc3ccccc3C2CCC(P(=O)(O)O)P(=O)(O)O)[nH]c2ccccc12)P(=O)(O)O` (stereo unspecified) is “metabolite_detected”.
Regarding `NCCCC(O)(P(=O)(O)O)P(=O)(O)O`, the outcome in the data set filed under Homo sapiens [4] and in the data set filed under Homo sapiens [7] was Active. Moreover, the Activity in the data set listed under Homo sapiens [8] was -7%.
In data set [12], `O=P([O-])(O)C(O)(Cc1cccnc1)P(=O)(O)O.[Na+]` [RISEDRONATE SODIUM] came in with a logP of -3.6.
As to `[CH]=CCc1c[nH]c2ccccc12`, in the data set on Liver microsome [2], the Retention_time was 6.829 min. In addition, in the data set on Liver microsome [13], the Drug metabolism result is “metabolite_detected”.

Usually logP stands for the decadic logarithm of the partition coefficient of the neutral form, usually between octanol and water.
